Hits are enriched below; roughly 3.4% of the tested compounds scored in any of these assays.
VIM-2 inh: blocks Pseudomonas aeruginosa VIM-2 metallo-beta-lactamase. purified VIM-2, nitrocefin hydrolysis, epi-absorbance fluorescence. inhibition, % at 5.6 µM. hit rate 0.89% among 290,000;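 active means inhibition above the mean of all tested compounds plus 3 SD, cutoff set per screening run, cut at about 7.5% in these data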;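 further: red hydrolysis product quenches plate fluorescence so inhibitors raise well fluorescence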
IMP-1 inhibitor: blocks Pseudomonas aeruginosa IMP-1 metallo-beta-lactamase; purified IMP-1, nitrocefin hydrolysis, epi-absorbance fluorescence; inhibition, % at 5.6 µM; hit rate 0.45% among 290,000; AID 1556;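 active means inhibition above the mean plus 3 SD of all compounds in the same screening run, cut at about 4.5% in these data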
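system = purified recombinant IMP-1 beta-lactamase | amount = 0.2 nM IMP-1, as dispensed | medium = HEPES buffer pH 7.1 with ZnSO4 and Brij 35 | times = 25 °C, 15 min preincubation, 25 min reaction | detection = plate fluorescence quenching by hydrolysis product, ex 480/em 530 nm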
TMEM16A act: activators or potentiators of mouse TMEM16A chloride channel | B-score at 10 µM | Q8BHY3 | hit rate 0.3% among 340,000 | AID 623877 | HEK293 TMEM16A/YFP-H148Q/I152L, iodide quench fluorescence; hits give low values;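 active means fluorescence-ratio B-score plate-corrected deviation score at least 3 library SD below zero, with starting fluorescence score within 5 deviations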;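 further: channel opened by trigger with iodide after compound preincubation; score built on the fluorescence ratio of max minus min over baseline; more negative score means more quench and so TMEM16A activation or potentiation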
CHT block: human CHT choline transport inhibition. Q9GZV3. hit rate 0.86% among 310,000. B-score at 10 µM. CHT-expressing cells, membrane potential dye, choline response; hits give low values. AID 488975;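 active means B-score over 3 SD under the library average, and starting fluorescence ratio not unusually high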;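 further: choline stimulus applied at its EC90 after an EC20 pre-addition; B-score computed on integrated fluorescence ratio after choline addition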
Target sequence (Q9GZV3 whole entry, looked up): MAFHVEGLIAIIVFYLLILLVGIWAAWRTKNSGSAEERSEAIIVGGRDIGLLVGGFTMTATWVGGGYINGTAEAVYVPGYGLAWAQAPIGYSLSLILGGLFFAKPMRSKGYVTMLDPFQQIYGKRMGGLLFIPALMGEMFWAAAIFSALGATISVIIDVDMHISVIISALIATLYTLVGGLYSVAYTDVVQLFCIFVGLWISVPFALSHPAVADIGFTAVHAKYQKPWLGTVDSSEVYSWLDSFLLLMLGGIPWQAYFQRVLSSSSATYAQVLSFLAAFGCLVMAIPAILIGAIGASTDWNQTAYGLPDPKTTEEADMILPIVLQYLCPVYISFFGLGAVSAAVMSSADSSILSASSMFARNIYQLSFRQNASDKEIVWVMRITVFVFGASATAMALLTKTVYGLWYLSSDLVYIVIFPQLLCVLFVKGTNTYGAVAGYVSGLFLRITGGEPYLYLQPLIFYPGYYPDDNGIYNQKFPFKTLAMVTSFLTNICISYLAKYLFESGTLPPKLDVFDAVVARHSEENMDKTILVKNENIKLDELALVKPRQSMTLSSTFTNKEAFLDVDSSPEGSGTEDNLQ
TMEM16A inh: inhibitors of mouse TMEM16A calcium-activated chloride channel | Q8BHY3 | HEK293 TMEM16A/YFP iodide influx fluorescence, ionomycin | normalized B-score (activity score, 25-100; higher = stronger inhibition) at 10 µM | hit rate 1.2% among 310,000 | AID 588511;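 active means ratio plate-corrected score three or more library SD toward inhibition, starting fluorescence score within five deviations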;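 further: score derived from kinetic fluorescence span divided by baseline fluorescence per well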
CHT PAM: human CHT allosteric activation. Q9GZV3. B-score at 10 µM. CHT-expressing cells, membrane potential dye, choline EC20; hits give high values; LV-AA mutant CHT in HEK293 cells. hit rate 0.49% among 310,000;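 active means initial fluorescence not abnormally high and integrated response B-score, plate-corrected, over 3 SD above library mean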
TMEM16A reconf: reconfirmed blocker of mouse TMEM16A calcium-activated chloride channel | inhibition, % at 10 µM | hit rate 39% among 2,300 | shares compounds with TMEM16A inh | AID 652189 | HEK293 TMEM16A/YFP-H148Q, iodide quench fluorescence; ionomycin added to raise cell calcium;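 active means mean duplicate percent inhibition, scaled so buffer wells are 0 and the reference blocker 100, over three buffer SD above buffer mean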
TMEM16A Ca cntr: counter-screen for TMEM16A inhibitors: effect on calcium mobilization; TMEM16A/YFP HEK293, Fluo4 calcium mobilization; shares compounds with TMEM16A inh; hit rate 2% among 2,300; calcium response (% of ionomycin), % at 10 µM; AID 652231;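 active means duplicate-averaged calcium signal over 20% of the ionomycin maximum, relative to buffer baseline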;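 further: each well's signal is peak minus trough fluorescence divided by its pre-addition baseline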
Parental YFP cnt: parental YFP-HEK293 iodide quench counter-screen activity. ionomycin. AID 652233. shares compounds with TMEM16A inh. 2,300 tested, under 10 active. YFP ratio F(max-min)/F0 at 10 µM;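 active means yellow fluorescent protein signal ratio exceeding the buffer control mean by over 5 SD of those controls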;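 further: ratio is mean of duplicate wells from kinetic YFP trace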
ClC-1 inh: selectivity of TMEM16A inhibitors: inhibition of rat ClC-1 chloride channel. shares compounds with TMEM16A inh. CHO ClC-1-YFP, iodide influx fluorescence quench; iodide control reads 0, buffer control 100. ratio percent, % at 10 µM. 2,300 tested, under 10 active;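 active means duplicate-mean ratio percent above the mean of iodide-only control wells, which defines zero, plus 5 of their SD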;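 further: higher percent means stronger block of ClC-1 iodide influx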
Each line names hits and unclear results; the compound was inactive in the other large screens (follow-up assays come after a bar, where shown).

O=C(O)[C@H](Cc1ccccc1)N1C(=O)c2ccncc2C1=O	TMEM16A inh 100 | TMEM16A reconf inactive | TMEM16A Ca cntr inactive | Parental YFP cnt inactive | ClC-1 inh inactive
C=C1CCN(C(CC(C)C)C(=O)OC)S(=O)(=O)c2ccccc21 (configuration not stated)	TMEM16A inh 25 (no result: VIM-2 inh, IMP-1 inhibitor) | TMEM16A reconf inactive | TMEM16A Ca cntr inactive | Parental YFP cnt inactive | ClC-1 inh inactive
Nc1c(Cl)ncnc1N1CCCC1	none
CC(C)(C)c1ccc(C(=O)NCCCNC(=O)c2ccco2)cc1	none
CCOP(=O)(c1ccc(N(C)C)cc1)C(O)c1ccccc1OC (configuration not stated)	TMEM16A inh 100 | TMEM16A reconf inactive | TMEM16A Ca cntr inactive | Parental YFP cnt inactive | ClC-1 inh inactive
CCc1c(C)c(C#N)c2[nH]c3ccccc3n2c1=S	TMEM16A inh 100 | TMEM16A reconf 34% | TMEM16A Ca cntr inactive | Parental YFP cnt inactive | ClC-1 inh inactive
CCSc1nc2sc3c(c2c(=O)n1-c1ccccc1)CCN(C)C3	none
O=C(NCc1nnnn1-c1ccc(F)c(F)c1)c1cc2ccccc2o1	none (no result: VIM-2 inh, IMP-1 inhibitor)
O=C(Cc1cc(=O)[nH][nH]1)N/N=C/c1c(F)cccc1Cl	none
CC1CN(C(=S)Nc2ccccc2C(F)(F)F)CC(C)O1 (configuration not stated)	none
Cc1cc(C)c(C#N)c(SCc2ccccc2C)n1	TMEM16A inh 25 | TMEM16A reconf inactive | TMEM16A Ca cntr inactive | Parental YFP cnt inactive | ClC-1 inh inactive
COc1cccc(C(=O)Nc2ccc(Cl)c(C(F)(F)F)c2)c1	TMEM16A inh 25 | TMEM16A reconf 18% | TMEM16A Ca cntr inactive | Parental YFP cnt inactive | ClC-1 inh inactive
COC(CNc1nc(SC)nc2sc3c(c12)CCN(C)C3)OC	none
O=C(COc1ccc(Br)cc1)Nc1ccc(Cc2ccncc2)cc1	TMEM16A inh 100 | TMEM16A reconf inactive | TMEM16A Ca cntr inactive | Parental YFP cnt inactive | ClC-1 inh inactive
COCc1n[nH]c(=S)n1-c1ccccc1	none
O=C1CCC(C(=O)N2CCN(c3cnccn3)CC2)CN1CCc1cccc(F)c1 (configuration not stated)	none
CC(Sc1nc(NCc2ccccc2)nc(N(C)C)n1)C(=O)Nc1ccccc1 (configuration not stated)	TMEM16A inh 100 | TMEM16A reconf inactive | TMEM16A Ca cntr inactive | Parental YFP cnt inactive | ClC-1 inh inactive
COc1ccc(-c2csc(NC(=O)CSc3nc(SC)ns3)n2)cc1	TMEM16A inh 100 | TMEM16A reconf 21% | TMEM16A Ca cntr inactive | Parental YFP cnt inactive | ClC-1 inh inactive
O=C(CN1C(=O)/C(=C/c2ccc(Cl)cc2)SC1=S)NC1C=CS(=O)(=O)C1 (configuration not stated)	none
CCc1cc(=S)n2c([nH]c3ccccc32)c1C#N	TMEM16A inh 100 | TMEM16A reconf 26% | TMEM16A Ca cntr inactive | Parental YFP cnt inactive | ClC-1 inh inactive
O=C(Cn1nc(-c2ccccc2)nc1-c1ccccc1)OC1CCCCC1	TMEM16A inh 100 | TMEM16A reconf inactive | TMEM16A Ca cntr inactive | Parental YFP cnt inactive | ClC-1 inh inactive
Cc1ccc(N(C)S(=O)(=O)c2ccc(-c3cc(C)no3)s2)cc1	TMEM16A inh 25 | TMEM16A reconf 33% | TMEM16A Ca cntr inactive | Parental YFP cnt inactive | ClC-1 inh inactive
CCN1CCN(c2ccc(S(=O)(=O)N3CCCCC3)cc2NC(=O)/C=C/c2ccc(F)cc2)CC1	none (no result: VIM-2 inh, IMP-1 inhibitor)
O=C(Nc1ccccc1)Nc1scc2c1c(=O)oc1ccccc12	none (no result: TMEM16A act) | TMEM16A reconf inactive | TMEM16A Ca cntr inactive | Parental YFP cnt inactive | ClC-1 inh inactive
CCOC(=O)c1ccccc1NC1c2ccccc2C(=O)N1c1cc(C)ccn1 (configuration not stated)	TMEM16A inh 100 | TMEM16A reconf inactive | TMEM16A Ca cntr inactive | Parental YFP cnt inactive | ClC-1 inh inactive
CC(C)S(=O)(=O)c1cnc(N2CCOCC2)nc1N	none
COC(=O)/C(C#N)=C/c1ccc(-c2ccc(S(N)(=O)=O)cc2)o1	none
O=C(NCCc1ccc(Cl)cc1)C1CCN(c2cnccn2)CC1	TMEM16A inh 100 | TMEM16A reconf inactive | TMEM16A Ca cntr inactive | Parental YFP cnt inactive | ClC-1 inh inactive
COc1ccccc1C1(O)CCN(CC(=O)Nc2nc(-c3ccccc3)cs2)CC1	TMEM16A inh 100 | TMEM16A reconf 23% | TMEM16A Ca cntr inactive | Parental YFP cnt inactive | ClC-1 inh inactive
O=S(=O)(c1cc(Br)ccc1Br)N1CCCCCC1	TMEM16A inh 25 | TMEM16A reconf 21% | TMEM16A Ca cntr inactive | Parental YFP cnt inactive | ClC-1 inh inactive
CCSc1nnc(-c2cc(Br)ccc2N=Cc2c(C)[nH]n(-c3ccccc3)c2=O)c(=O)[nH]1	TMEM16A inh 100 | TMEM16A reconf 21% | TMEM16A Ca cntr 20% | Parental YFP cnt inactive | ClC-1 inh inactive
Cc1nn(C)c(C(=O)N/N=C/c2ccc(-c3ccccc3)cc2)c1Cl	none
COc1ccc(Cc2nc(C(=O)Nc3ccccc3)cs2)cc1	TMEM16A inh 100 | TMEM16A reconf 24% | TMEM16A Ca cntr inactive | Parental YFP cnt inactive | ClC-1 inh inactive
CCOc1ccccc1Oc1cn[nH]c1-c1ccc(O)cc1O	none
CC1CC(c2ccccc2)n2nc(N3C(=O)c4ccccc4C3=O)nc2N1 (configuration not stated)	TMEM16A inh 25 | TMEM16A reconf inactive | TMEM16A Ca cntr inactive | Parental YFP cnt inactive | ClC-1 inh inactive
COc1ccc(/C=C/c2nc(-c3ccccc3O)n[nH]2)cc1OC	TMEM16A inh 25 | TMEM16A reconf inactive | TMEM16A Ca cntr inactive | Parental YFP cnt inactive | ClC-1 inh inactive
COc1ccc([N+](=O)[O-])cc1NCc1ccccc1C	TMEM16A inh 100 | TMEM16A reconf inactive | TMEM16A Ca cntr inactive | Parental YFP cnt inactive | ClC-1 inh inactive
CCOc1ccc2[nH]c(C)cc(=O)c2c1	none
COCCCNc1nc2ccccc2nc1NS(=O)(=O)c1ccc(Cl)cc1	none
C=CCN1C(=O)C(CC(=O)NCC)SC1=Nc1ccccc1CC (configuration not stated)	none
Cc1cc(C)cc(NC(=O)C2(c3ccccc3)CC2(Cl)Cl)c1 (configuration not stated)	TMEM16A inh 25 | TMEM16A reconf inactive | TMEM16A Ca cntr inactive | Parental YFP cnt inactive | ClC-1 inh inactive
Cc1ccc(-c2c[n+](CC(=O)c3cccs3)c3n2CCC3)cc1	none
